Experimental data published in ChEMBL document CHEMBL1126019, “Synthesis, stability, and biological evaluation of water-soluble prodrugs of a new echinocandin lipopeptide. Discovery of a potential clinical agent for the treatment of systemic candidiasis and Pneumocystis carinii pneumonia (PCP)” (J Med Chem, 1992).
pIC50: −log10 of the molar value.

Experiments:
Fungi [1] = assay: Minimum fungicidal concentration against Candida pseudotropicalis MY 1100; format: functional, organism-based
In short: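 Clinical isolates were inoculated at about 5×10^3 CFU into yeast nitrogen base with 1% dextrose, with drug in 2-fold dilutions from 128 to 0.06 µg/mL, and grown 24 h at 35 °C. Then 1.5 µL aliquots were spotted on Sabouraud dextrose agar and held 24 h at 35 °C. MFC is the lowest concentration giving fewer than five colonies per spot, from duplicate determinations.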

Fungi [2] = assay: Minimum fungicidal concentration against Candida albicans MY 1055; format: functional, organism-based
In short: (§1)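 Clinical isolates in yeast nitrogen base with 1% dextrose, inoculated with about 5×10^3 CFU per well. Drug was tested by 2-fold serial dilution from 128 to 0.06 µg/mL, with growth for 24 h at 35 °C. 1.5-µL aliquots were then spotted onto Sabouraud dextrose agar and incubated at 35 °C for 24 h. MFC was the lowest concentration giving fewer than five colonies per spot. Duplicate determinations.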

Fungi [3] = assay: Minimum fungicidal concentration against Candida parapsilosis MY 1010; format: functional, organism-based; in short: as §1
[4] = Inhibitory activity against glucan synthesis; format: functional
Homo sapiens = organism: Homo sapiens; assay: Hemolytic potential was determined as the minimum lytic concentration against human red blood cells; format: functional, cell-based
In short: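 Compounds were serially diluted in water containing 10% DMSO and added to whole human blood, then incubated 2 h at 37 °C. Red cell lysis was scored visually, and the lowest lytic concentration was recorded.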

Fungi [5] = assay: Minimum fungicidal concentration against Candida albicans MY 1028; format: functional, organism-based; in short: as §1
Fungi [6] = assay: Minimum fungicidal concentration against Candida tropicalis MY 1012; format: functional, organism-based; in short: as §1
Mus musculus = organism: Mus musculus; assay: Minimum effect dose required to reduce the number of colony forming units in per gram kidney of mice after being challenged, by tail vein injection, with 5 X l0e4 cells of Candida albicans (MY 1055); format: functional
In short: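 DBA/2 mice (5 per dose level) were infected intravenously and dosed ip with vehicle sham or 1.5, 3.0 or 6.0 mg/kg twice daily for 4 days. On day 7 post-infection, kidneys were cultured on SDA (35 °C, 24 h) and CFU/g counted. MED99 is the dose giving ≥99% CFU/g reduction versus vehicle sham.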

Rattus norvegicus = organism: Rattus norvegicus; assay: Minimum effect dose required to reduce the number of alveolor cyst load in rat Pneumocystis carinii pneumonia assay; format: functional
In short: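 Immunosuppressed Sprague-Dawley rats with confirmed infection (5 per dose level) were dosed subcutaneously, 0.15 and 0.60 mg/kg twice daily for 4 days. On day 5, lungs were homogenized and cysts counted microscopically in a known amount of homogenate. MED90 is the dose giving ≥90% cyst reduction versus vehicle sham controls.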

Compound	Concentration (Fungi [1]) [µg/mL]	Concentration (Fungi [2]) [µg/mL]	Concentration (Fungi [3]) [µg/mL]	pIC50 [4]	Concentration (Homo sapiens) [µg/mL]	Concentration (Fungi [5]) [µg/mL]	Concentration (Fungi [6]) [µg/mL]	MED99 (Mus musculus) [mg/kg]	MED90 (Rattus norvegicus) [mg/kg]
CCC(C)CC(C)CCCCCCCCC(=O)N[C@H]1C[C@@H](O)[C@@H](O)NC(=O)[C@@H]2[C@@H](O)CCN2C(=O)[C@H]([C@@H](O)CC(N)=O)NC(=O)[C@H]([C@H](O)[C@@H](O)c2ccc(O)cc2)NC(=O)[C@@H]2C[C@@H](O)CN2C(=O)[C@H]([C@H](C)O)NC1=O (stereo partly specified)	2	0.25	4	7.15	> 400	0.125	0.06	–	–
CCC(C)CC(C)CCCCCCCCC(=O)N[C@H]1C[C@@H](O)[C@@H](O)NC(=O)[C@@H]2[C@@H](O)CCN2C(=O)[C@H]([C@@H](O)CC(N)=O)NC(=O)[C@H]([C@H](O)[C@@H](O)c2ccc(OC(=O)OCCN(C)C)cc2)NC(=O)[C@@H]2C[C@@H](O)CN2C(=O)[C@H]([C@@H](C)O)NC1=O.O=C(O)C(F)(F)F (stereo partly specified)	–	–	–	–	–	–	–	6	0.6
CCC(C)CC(C)CCCCCCCCC(=O)N[C@H]1C[C@@H](O)[C@@H](O)NC(=O)[C@@H]2[C@@H](O)CCN2C(=O)[C@H]([C@@H](O)CC(N)=O)NC(=O)[C@H]([C@H](O)[C@@H](O)c2ccc(OC(=O)CCN)cc2)NC(=O)[C@@H]2C[C@@H](O)CN2C(=O)[C@H]([C@@H](C)O)NC1=O.Cl (stereo partly specified)	–	–	–	–	–	–	–	6	0.15
CCC(C)CC(C)CCCCCCCCC(=O)N[C@H]1C[C@@H](O)[C@@H](O)NC(=O)[C@@H]2[C@@H](O)CCN2C(=O)[C@H]([C@@H](O)CC(N)=O)NC(=O)[C@H]([C@H](O)[C@@H](O)c2ccc(OC(=O)N(C)CC(=O)O)cc2)NC(=O)[C@@H]2C[C@@H](O)CN2C(=O)[C@H]([C@@H](C)O)NC1=O (stereo partly specified)	–	–	–	–	–	–	–	> 6	> 0.6
CCC(C)CC(C)CCCCCCCCC(=O)N[C@H]1C[C@@H](O)[C@@H](O)NC(=O)[C@@H]2[C@@H](O)CCN2C(=O)[C@H]([C@@H](O)CC(N)=O)NC(=O)[C@H]([C@H](O)[C@@H](O)c2ccc(OC(=O)CCCC(=O)O)cc2)NC(=O)[C@@H]2C[C@@H](O)CN2C(=O)[C@H]([C@@H](C)O)NC1=O (stereo partly specified)	–	–	–	–	–	–	–	6	0.6
CCC(C)CC(C)CCCCCCCCC(=O)N[C@H]1C[C@@H](O)[C@@H](O)NC(=O)[C@@H]2[C@@H](O)CCN2C(=O)[C@H]([C@@H](O)CC(N)=O)NC(=O)[C@H]([C@H](O)[C@@H](O)c2ccc(OC(=O)NCCN(C)C)cc2)NC(=O)[C@@H]2C[C@@H](O)CN2C(=O)[C@H]([C@@H](C)O)NC1=O.O=C(O)C(F)(F)F (stereo partly specified)	–	–	–	–	–	–	–	6	0.6
CCC(C)CC(C)CCCCCCCCC(=O)N[C@H]1C[C@@H](O)[C@@H](O)NC(=O)[C@@H]2[C@@H](O)CCN2C(=O)[C@H]([C@@H](O)CC(N)=O)NC(=O)[C@H]([C@H](O)[C@@H](O)c2ccc(OC(=O)CN)cc2)NC(=O)[C@@H]2C[C@@H](O)CN2C(=O)[C@H]([C@@H](C)O)NC1=O.Cl (stereo partly specified)	–	–	–	–	–	–	–	3	0.6
CCC(C)CC(C)CCCCCCCCC(=O)N[C@H]1C[C@@H](O)[C@@H](O)NC(=O)[C@@H]2[C@@H](O)CCN2C(=O)[C@H]([C@@H](O)CC(N)=O)NC(=O)[C@H]([C@H](O)[C@@H](O)c2ccc(OC(=O)NCCC(=O)O)cc2)NC(=O)[C@@H]2C[C@@H](O)CN2C(=O)[C@H]([C@H](C)O)NC1=O (stereo partly specified)	–	128	> 128	< 5.00	> 400	128	128	–	–
CCC(C)CC(C)CCCCCCCCC(=O)N[C@H]1C[C@@H](O)[C@@H](O)NC(=O)[C@@H]2[C@@H](O)CCN2C(=O)[C@H]([C@@H](O)CC(N)=O)NC(=O)[C@H]([C@H](O)[C@@H](O)c2ccc(OC(=O)NCCN(C)C)cc2)NC(=O)[C@@H]2C[C@@H](O)CN2C(=O)[C@H]([C@H](C)O)NC1=O (stereo partly specified)	64	1	–	6.00	25	1	1	–	–
